# Species on record: Rattus norvegicus
# Test: In vitro antagonistic potency against release of luteinizing hormone (LH) from cultured rat pituitary cells.
# Assay type: functional
# Conditions: Pituitary gland cell, read-out: pA2 (converted)
# Summary of the method: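 Cultured rat pituitary cells, agonist-stimulated LH release. pA2 is the negative log of the antagonist concentration that makes a 2-fold higher agonist concentration necessary to release LH. Compounds tested as TFA salts.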
row,SMILES,Kb
1,CCNC(=O)[C@@H]1CCCN1C(=O)[C@H](CCCN=C(N)N)NC(=O)[C@H](CC(C)C)NC(=O)[C@@H](Cc1c[nH]c2ccccc12)NC(=O)[C@H](Cc1ccc(O)cc1)NC(=O)[C@H](CO)NC(=O)[C@@H](Cc1ccc(Cl)cc1)NC(=O)CCc1ccc(F)cc1,0.0178 nM
2,CCNC(=O)[C@@H]1CCCN1C(=O)[C@H](CCCN=C(N)N)NC(=O)[C@H](CC(C)C)NC(=O)[C@@H](Cc1c[nH]c2ccccc12)NC(=O)[C@H](Cc1ccc(O)cc1)NC(=O)[C@H](CO)NC(=O)[C@@H](Cc1c[nH]c2ccccc12)NC(=O)c1cc2cc(F)ccc2[nH]1,41.7 nM
3,CCNC(=O)[C@@H]1CCCN1C(=O)[C@H](CCCN=C(N)N)NC(=O)[C@H](CC(C)C)NC(=O)[C@@H](Cc1c[nH]c2ccccc12)NC(=O)[C@H](Cc1ccc(O)cc1)N(C)C(=O)[C@H](CO)NC(=O)[C@@H](Cc1cccc2ccccc12)NC(=O)CCc1ccc(F)cc1,0.00562 nM
4,CCNC(=O)[C@@H]1CCCN1C(=O)[C@H](CCCN=C(N)N)NC(=O)[C@H](CC(C)C)NC(=O)[C@@H](Cc1c[nH]c2ccccc12)NC(=O)[C@H](Cc1ccc(O)cc1)NC(=O)[C@H](CO)NC(=O)[C@@H](Cc1c[nH]c2ccccc12)NC(=O)c1cc2ccccc2[nH]1,0.851 nM
5,CCNC(=O)[C@@H]1CCCN1C(=O)[C@H](CCCN=C(N)N)NC(=O)[C@H](CC(C)C)NC(=O)[C@@H](Cc1ccc(O)cc1)NC(=O)[C@H](Cc1ccc(O)cc1)NC(=O)[C@H](CO)NC(=O)[C@H](Cc1c[nH]c2ccccc12)NC(=O)CCc1ccc(F)cc1,12.6 nM
6,CCNC(=O)[C@@H]1CCCN1C(=O)[C@H](CCCN=C(N)N)NC(=O)[C@H](CC(C)C)NC(=O)[C@@H](Cc1ccc(Cl)cc1)NC(=O)[C@H](Cc1ccc(O)cc1)NC(=O)[C@H](CO)NC(=O)[C@H](Cc1c[nH]c2ccccc12)NC(=O)CCc1ccc(F)cc1,0.00891 nM
7,CCNC(=O)[C@@H]1CCCN1C(=O)[C@H](CCCN=C(N)N)NC(=O)[C@H](CC(C)C)NC(=O)[C@@H](Cc1c[nH]c2ccccc12)NC(=O)[C@H](Cc1ccc(O)cc1)NC(=O)[C@H](CO)NC(=O)[C@@H](Cc1cccc2ccccc12)NC(=O)CCc1ccc(F)cc1,0.00708 nM
8,CCNC(=O)[C@@H]1CCCN1C(=O)[C@H](CCCN=C(N)N)NC(=O)[C@H](CC(C)C)NC(=O)[C@@H](Cc1c[nH]c2ccccc12)NC(=O)[C@H](Cc1ccc(O)cc1)NC(=O)[C@H](CO)NC(=O)[C@H](Cc1c[nH]c2ccccc12)NC(=O)Cc1ccccc1,5.5 nM
9,CCNC(=O)[C@@H]1CCCN1C(=O)[C@H](CCCN=C(N)N)NC(=O)[C@H](CC(C)C)NC(=O)[C@@H](Cc1c[nH]c2ccccc12)NC(=O)[C@H](Cc1ccc(O)cc1)NC(=O)[C@H](CO)NC(=O)[C@H](Cc1c[nH]c2ccccc12)NC(=O)CCc1ccc(C(F)(F)F)cc1,0.955 nM
10,CCNC(=O)[C@@H]1CCCN1C(=O)[C@H](CCCN=C(N)N)NC(=O)[C@H](CC(C)C)NC(=O)[C@@H](Cc1c[nH]c2ccccc12)NC(=O)[C@H](Cc1ccc(O)cc1)NC(=O)[C@H](CO)NC(=O)[C@H](Cc1c[nH]c2ccccc12)NC(=O)c1cc2ccccc2[nH]1,17.8 nM
11,CCNC(=O)[C@@H]1CCCN1C(=O)[C@H](CCCN=C(N)N)NC(=O)[C@H](CC(C)C)NC(=O)[C@@H](Cc1c[nH]c2ccccc12)NC(=O)[C@H](Cc1ccc(O)cc1)NC(=O)[C@H](CO)NC(=O)[C@H](Cc1c[nH]c2ccccc12)NC(=O)Cc1ccc(Cl)cc1,5.5 nM
12,CCNC(=O)[C@@H]1CCCN1C(=O)[C@H](CCCN=C(N)N)NC(=O)[C@H](CC(C)C)NC(=O)[C@@H](Cc1c[nH]c2ccccc12)NC(=O)[C@H](Cc1ccc(O)cc1)NC(=O)[C@H](CO)NC(=O)[C@H]1CCCN1C(=O)CCc1ccc(F)cc1,2.4 nM
13,CCNC(=O)[C@@H]1CCCN1C(=O)[C@H](CCCN=C(N)N)NC(=O)[C@H](CC(C)C)NC(=O)[C@@H](Cc1c[nH]c2ccccc12)NC(=O)[C@H](Cc1ccc(O)cc1)N(C)C(=O)[C@H](CO)NC(=O)[C@@H](Cc1c[nH]c2ccccc12)NC(=O)CCc1ccc(F)cc1F,0.01 nM
14,CCNC(=O)[C@@H]1CCCN1C(=O)[C@H](CCCN=C(N)N)NC(=O)[C@H](CC(C)C)NC(=O)[C@@H](Cc1c[nH]c2ccccc12)NC(=O)[C@H](Cc1ccc(O)cc1)NC(=O)[C@H](CO)NC(=O)[C@H](Cc1c[nH]c2ccccc12)NC(=O)[C@H](Cc1ccccc1)NC(C)=O,9.55 nM
15,CCNC(=O)[C@@H]1CCCN1C(=O)[C@H](CCCN=C(N)N)NC(=O)[C@H](CC(C)C)NC(=O)[C@@H](CCCCNC(=O)c1cccnc1)NC(=O)[C@H](Cc1ccc(O)cc1)N(C)C(=O)[C@H](CO)NC(=O)[C@@H](Cc1c[nH]c2ccccc12)NC(=O)CCc1ccc(F)cc1,0.0347 nM
16,CCNC(=O)[C@@H]1CCCN1C(=O)[C@H](CCCN=C(N)N)NC(=O)[C@H](CC(C)C)NC(=O)[C@@H](CCCCNC(=O)c1cccnc1)NC(=O)[C@H](Cc1ccc(O)cc1)N(C)C(=O)[C@H](CO)NC(=O)[C@@H](Cc1c[nH]c2ccccc12)NC(=O)CCc1ccc(F)cc1F,0.00891 nM
17,CCNC(=O)[C@@H]1CCCN1C(=O)[C@H](CCCN=C(N)N)NC(=O)[C@H](CC(C)C)NC(=O)[C@@H](Cc1c[nH]c2ccccc12)NC(=O)[C@H](Cc1ccc(O)cc1)N(C)C(=O)[C@H](CO)NC(=O)[C@@H](Cc1cccc2ccccc12)NC(=O)CCc1ccc(Br)cc1,0.00631 nM

row,SMILES,Kb
1,CCNC(=O)[C@@H]1CCCN1C(=O)[C@H](CCCN=C(N)N)NC(=O)[C@H](CC(C)C)NC(=O)[C@@H](Cc1c[nH]c2ccccc12)NC(=O)[C@H](Cc1ccc(O)cc1)NC(=O)[C@H](CO)NC(=O)[C@H](Cc1c[nH]c2ccccc12)NC(=O)CCc1ccc(OC)cc1,2.4 nM
2,CCNC(=O)[C@@H]1CCCN1C(=O)[C@H](CCCN=C(N)N)NC(=O)[C@H](CC(C)C)NC(=O)[C@@H](Cc1c[nH]c2ccccc12)NC(=O)[C@H](Cc1ccc(O)cc1)N(C)C(=O)[C@H](CO)NC(=O)[C@@H](Cc1c[nH]c2ccccc12)NC(=O)CCc1ccc(Cl)cc1,0.00398 nM
3,CCNC(=O)[C@@H]1CCCN1C(=O)[C@H](CCCN=C(N)N)NC(=O)[C@H](CC(C)C)NC(=O)[C@@H](Cc1c[nH]c2ccccc12)NC(=O)[C@H](Cc1ccc(O)cc1)NC(=O)[C@H](CO)NC(=O)[C@H](Cc1c[nH]c2ccccc12)NC(=O)CCc1cccc(F)c1,0.891 nM
4,CCNC(=O)[C@@H]1CCCN1C(=O)[C@H](CCCN=C(N)N)NC(=O)[C@H](CC(C)C)NC(=O)[C@@H](CCCCNC(=O)c1cccnc1)NC(=O)[C@H](Cc1ccc(O)cc1)NC(=O)[C@H](CO)NC(=O)[C@@H](Cc1c[nH]c2ccccc12)NC(=O)CCc1ccc(F)cc1,0.0955 nM
5,CCNC(=O)[C@@H]1CCCN1C(=O)[C@H](CCCN=C(N)N)NC(=O)[C@H](CC(C)C)NC(=O)[C@@H](Cc1c[nH]c2ccccc12)NC(=O)[C@H](Cc1ccc(O)cc1)NC(=O)[C@H](CO)NC(=O)[C@H](Cc1c[nH]c2ccccc12)NC(=O)CCc1ccccc1F,0.447 nM
6,CCNC(=O)[C@@H]1CCCN1C(=O)[C@H](CCCN=C(N)N)NC(=O)[C@H](CC(C)C)NC(=O)[C@@H](Cc1c[nH]c2ccccc12)NC(=O)[C@H](Cc1ccc(O)cc1)NC(=O)[C@H](CO)NC(=O)[C@@H](Cc1c[nH]c2ccccc12)NC(=O)Cc1ccc(C(F)(F)F)cc1,2.63 nM
7,CCNC(=O)[C@@H]1CCCN1C(=O)[C@H](CCCN=C(N)N)NC(=O)[C@H](CC(C)C)NC(=O)[C@@H](CCCCNC(=O)c1cccnc1)NC(=O)[C@H](Cc1ccc(O)cc1)N(C)C(=O)[C@H](CO)NC(=O)[C@@H](Cc1c[nH]c2ccccc12)NC(=O)CCc1cccc(F)c1,0.0871 nM
8,CCNC(=O)[C@@H]1CCCN1C(=O)[C@H](CCCN=C(N)N)NC(=O)[C@H](CC(C)C)NC(=O)[C@@H](Cc1c[nH]c2ccccc12)NC(=O)[C@H](Cc1ccc(O)cc1)NC(=O)[C@@H]1CC(O)CN1C(=O)[C@@H](Cc1c[nH]c2ccccc12)NC(=O)CCc1ccc(F)cc1 (some centres undefined),20.9 nM
9,CC(C)C[C@H](NC(=O)[C@@H](CCCCNC(=O)c1cccnc1)NC(=O)[C@H](Cc1ccc(O)cc1)N(C)C(=O)[C@H](CO)NC(=O)[C@@H](Cc1cccc2ccccc12)NC(=O)CCc1ccc(F)cc1)C(=O)N[C@@H](CCCCNC(C)C)C(=O)N1CCC[C@H]1C(=O)O,7.76 nM
10,CCNC(=O)[C@@H]1CCCN1C(=O)[C@H](CCCN=C(N)N)NC(=O)[C@H](CC(C)C)NC(=O)[C@@H](Cc1c[nH]c2ccccc12)NC(=O)[C@H](Cc1ccc(O)cc1)NC(=O)[C@H](CO)NC(=O)[C@H](Cc1cccc2ccccc12)NC(=O)CCc1ccc(F)cc1,0.00501 nM
11,CC(C)C[C@H](NC(=O)[C@@H](CCCCNC(=O)c1cccnc1)NC(=O)[C@H](Cc1ccc(O)cc1)N(C)C(=O)[C@H](CO)NC(=O)[C@@H](Cc1cccc2ccccc12)NC(=O)CCc1ccc(F)cc1)C(=O)N[C@@H](CCCCNC(C)C)C(=O)N1CCC[C@H]1C(N)=O,0.00692 nM
12,CCNC(=O)[C@@H]1CCCN1C(=O)[C@H](CCCN=C(N)N)NC(=O)[C@H](CC(C)C)NC(=O)[C@@H](Cc1c[nH]c2ccccc12)NC(=O)[C@H](Cc1ccc(O)cc1)NC(=O)[C@H](CO)N(C)C(=O)[C@@H](Cc1c[nH]c2ccccc12)NC(=O)CCc1ccc(F)cc1,0.115 nM
13,CCNC(=O)[C@@H]1CCCN1C(=O)[C@H](CCCN=C(N)N)NC(=O)[C@H](CC(C)C)NC(=O)[C@@H](CCCCNC(=O)c1cccnc1)NC(=O)[C@H](Cc1ccc(O)cc1)NC(=O)[C@H](CO)NC(=O)[C@H](Cc1c[nH]c2ccccc12)NC(=O)CCc1ccc(F)cc1,20.9 nM
14,CCNC(=O)[C@@H]1CCCN1C(=O)[C@H](CCCN=C(N)N)NC(=O)[C@H](CC(C)C)NC(=O)[C@@H](Cc1c[nH]c2ccccc12)NC(=O)[C@H](Cc1ccc(O)cc1)NC(=O)[C@H](CO)NC(=O)[C@@H](Cc1c[nH]c2ccccc12)NC(=O)CCc1ccc(Cl)cc1,0.166 nM
15,CCNC(=O)[C@@H]1CCCN1C(=O)[C@H](CCCN=C(N)N)NC(=O)[C@H](CC(C)C)NC(=O)[C@@H](Cc1c[nH]c2ccccc12)NC(=O)[C@H](Cc1ccc(O)cc1)NC(=O)[C@H](CO)NC(=O)[C@H](Cc1c[nH]c2ccccc12)NC(=O)CCc1ccc(Cl)cc1,0.126 nM
16,CCNC(=O)[C@@H]1CCCN1C(=O)[C@H](CCCN=C(N)N)NC(=O)[C@H](CC(C)C)NC(=O)[C@@H](CCCCNC(=O)c1cccnc1)NC(=O)[C@H](Cc1ccc(O)cc1)N(C)C(=O)[C@H](CO)NC(=O)[C@@H](Cc1c[nH]c2ccccc12)NC(=O)CCc1ccc(Cl)cc1,0.0158 nM
17,CCNC(=O)[C@@H]1CCCN1C(=O)[C@H](CCCN=C(N)N)NC(=O)[C@H](CC(C)C)NC(=O)[C@@H](Cc1c[nH]c2ccccc12)NC(=O)[C@H](Cc1ccc(O)cc1)NC(=O)[C@H](CO)NC(=O)[C@@H](Cc1c[nH]c2ccccc12)NC(=O)CCc1ccc(F)c(F)c1,0.0355 nM
